Measured values from paper PMC9426400 (Hepatology Communications, 2022).
Read-outs that look alike come from different tables or passages of the source.

Columns and labels:
Huh7 cells = assay: FAO assay in Huh7 cells; assay type: cell-based, human; details: for EC50: Homo sapiens; for FAO induction (times): 14C-OA, monotherapy; for Stimulation of FAO: at the concentrations tested
[1] = tested on: LX2 human hepatic stellate cell line; assay: LX2 collagen assay; assay type: cell-based; details: LX-2, read-out: EC50, inhibition of collagen production
[2] = tested on: FFD-fed dyslipidemic Sprague Dawley rats; assay: Dyslipidemic rat model; assay type: in vivo; details: for Dose in ACCi combination with significantly reduced hepatic Apoc3 expression: relative to both vehicle and ACCi alone; for Dose inducing PPAR target genes in eWAT: epidydimal white adipose tissue
Method in brief: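 Sprague Dawley rats fed FFD plus 4.03% sugar water (2.3% fructose, 1.7% glucose) for 28 days, across three studies. PPAR or THRβ agonists started Day 7 and ACCi Day 14. Circulating TG on Day 22 (serum Study 2, plasma Studies 3–4; n = 5–10/group). Terminal liver TG was taken fed, 8 h post-dose. Liver and eWAT gene expression measured. Nonparametric statistics, p ≤ 0.05.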

subjects with NASH = details: cited from earlier work
FFD-fed C57BL/6 mice = assay: FFD mouse model of early NASH; assay type: in vivo
rat PPARδ = biological target: T1, rat PPARδ (Rattus norvegicus, UniProt Q62879); assay: PPAR luciferase reporter assay, rat PPARδ; assay type: cell-based
T1 sequence (Q62879 1-440): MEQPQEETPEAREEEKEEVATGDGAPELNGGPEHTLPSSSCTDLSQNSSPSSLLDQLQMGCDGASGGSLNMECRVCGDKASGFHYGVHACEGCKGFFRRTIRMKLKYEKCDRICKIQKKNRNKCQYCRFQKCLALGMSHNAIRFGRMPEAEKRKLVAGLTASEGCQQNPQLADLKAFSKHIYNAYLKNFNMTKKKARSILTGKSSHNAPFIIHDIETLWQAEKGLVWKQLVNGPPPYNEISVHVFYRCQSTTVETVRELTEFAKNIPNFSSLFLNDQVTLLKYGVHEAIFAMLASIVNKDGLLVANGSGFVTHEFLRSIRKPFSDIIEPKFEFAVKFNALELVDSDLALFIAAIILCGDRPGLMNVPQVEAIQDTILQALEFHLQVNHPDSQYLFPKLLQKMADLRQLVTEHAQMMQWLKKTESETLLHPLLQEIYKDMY

FAO = FAO assay validation with CPT1 inhibitor etomoxir; assay type: cell-based; details: read-out: EC50, block of FAO
[3] = Huh-7, read-out: FAO EC50, Huh7 cells, 14C-OA, monotherapy
[4] = Study 2, combination with ACCi 30 mg/kg, 15 mg/kg Feno, 30 mg/kg Ela

## CSc1ccc(C(=O)/C=C/c2cc(C)c(OC(C)(C)C(=O)O)c(C)c2)cc1 [Ela, elafibranor]
Huh7 cells; [3]
  EC50: 10300 nM
Huh7 cells; Huh7 cells
  FAO induction (times): 1.4 times
[1]
  EC50: ~2000 nM
[2]; [4]
  Liver TG reduction compared with vehicle: 76%
[2]
  Dose in ACCi combination with significantly reduced hepatic Apoc3 expression: ≥ 3 mg/kg

## CC(C)c1cc(Oc2c(Cl)cc(-n3nc(C#N)c(=O)[nH]c3=O)cc2Cl)n[nH]c1=O [Res, Resmetirom]
Huh7 cells; [3]
  EC50: 46000 nM
Huh7 cells; Huh7 cells
  FAO induction (times): 1.6 times
[2]; Study 4, 1 mg/kg Res in combination with ACCi 30 mg/kg
  Liver TG reduction compared with vehicle: 83%
[2]; Study 4, 3 mg/kg Res in combination with ACCi 30 mg/kg
  Liver TG reduction compared with vehicle: 88%
[2]; dyslipidemic rats, combined with ACCi 30 mg/kg
  Liver TG in combination with ACCi relative to ACCi alone: lowered liver TG relative to ACCi alone
[2]; dyslipidemic rats, monotherapy, 3 mg/kg, after 1 week
  Circulating TG reduction vs. vehicle: 50%
[2]
  Dose in ACCi combination with significantly reduced hepatic Apoc3 expression: 3 mg/kg
Subjects with NASH; vs. 6.5% placebo
  NASH resolution (share of subjects): 27.4%

## CCO[C@H](COc1ccc(C(F)(F)F)cc1)CSc1ccc(OCC(=O)O)c(C)c1 [Sela, seladelpar]
Huh7 cells; Huh7 cells
  Stimulation of FAO: did not stimulate FAO
[2]; dyslipidemic rats
  Dose inducing PPAR target genes in eWAT: 15 mg/kg
[2]
  Dose in ACCi combination with significantly reduced hepatic Apoc3 expression: 15 mg/kg
Subjects with NASH; over 52 weeks, vs. 8% placebo
  NASH resolution (share of subjects): 26%

## CCc1ccc(CCOc2ccc(CC3SC(=O)NC3=O)cc2)nc1 (centres unmarked) [pioglitazone]
Subjects with NASH; vs. 21% placebo
  NASH resolution (share of subjects): 47%

## CC(C)OC(=O)C(C)(C)Oc1ccc(C(=O)c2ccc(Cl)cc2)cc1 [Feno, fenofibrate]
FFD-fed C57BL/6 mice; Feno^high (150 mg/kg) monotherapy
  Liver total cholesterol content reduction: 57%
FFD-fed C57BL/6 mice; Feno^low (50 mg/kg) monotherapy
  Liver total cholesterol content reduction: 49%
[2]; [4]
  Liver TG reduction compared with vehicle: 58%
[2]
  Dose in ACCi combination with significantly reduced hepatic Apoc3 expression: ≥ 5 mg/kg

## CCO[C@@H](Cc1ccc(OCCn2c(C)ccc2-c2ccc(SC)cc2)cc1)C(=O)O [Saro, saroglitazar]
Huh7 cells; [3]
  EC50: 51500 nM
Huh7 cells; Huh7 cells
  FAO induction (times): 3.6 times
[2]; dyslipidemic rats
  Dose inducing PPAR target genes in eWAT: 3 mg/kg
[2]
  Dose in ACCi combination with significantly reduced hepatic Apoc3 expression: ≥ 0.3 mg/kg

## CC(C)(Oc1ccc(C(=O)c2ccc(Cl)cc2)cc1)C(=O)O [Fenofibric acid]
Huh7 cells; Huh7 cells, up to a concentration of 100 μM
  Activity in the FAO assay: not active

## O=C(O)CCCc1cc2cc(Cl)ccc2n1S(=O)(=O)c1ccc2ncsc2c1 [Lani, lanifibranor]
Rat PPARδ
  Activation of rat PPARδ: did not activate rat PPARδ
Huh7 cells; Huh7 cells
  Stimulation of FAO: did not stimulate FAO
Subjects with NASH; over 24 weeks, vs. 19% placebo
  NASH resolution (share of subjects): 45%
Subjects with NASH; over 24 weeks, vs. 24% placebo
  Fibrosis regression (share of subjects): 42%

## COc1ccccc1[C@H](Cn1c(=O)n(C(C)(C)C(=O)O)c(=O)c2c(C)c(-c3ncco3)sc21)OC1CCOCC1 [FIR, Firsocostat]
Huh7 cells; Huh-7, read-out: FAO EC50, Huh7 cells, 14C-OA tracer
  EC50: 32.7 nM
Huh7 cells; Huh-7, read-out: FAO EC50, Huh7 cells, 14C-PA tracer
  EC50: 16.6 nM
Subjects with NASH; subjects with NASH
  Reduction in relative liver TG: 30%

## CCOC(=O)[C@@]1(CCCCCCOc2ccc(Cl)cc2)CO1 [etomoxir]
FAO
  EC50: 136 nM
